Results reported in publication PMC5914179 (Advanced functional materials, 2016).

Assays:
[1] = target: thrombin (Homo sapiens, UniProt P00734); assay: Sensor cleavage during CaCl2-activated clotting of human plasma/serum; assay type: biochemical; conditions: control human plasma + CaCl2, PEG-T1Q sensor
[2] = target: recombinant human MMP9 (Homo sapiens, UniProt P14780); assay: In vitro cleavage assay; assay type: biochemical; conditions: inhibitor 5 μM final, ~100 nM MMP9, PEG-M1Q 1 μM by peptide
Procedure, shortened: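 Quenched fluorogenic PEG-peptide substrate at 1 × 10^-6 M by peptide, incubated with recombinant human MMP9 (≈100 × 10^-9 M working concentration), with or without MMP inhibitor. Fluorescence dequenching monitored over time on a microplate reader.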

Sequence of recombinant human MMP9 (P14780 94-707): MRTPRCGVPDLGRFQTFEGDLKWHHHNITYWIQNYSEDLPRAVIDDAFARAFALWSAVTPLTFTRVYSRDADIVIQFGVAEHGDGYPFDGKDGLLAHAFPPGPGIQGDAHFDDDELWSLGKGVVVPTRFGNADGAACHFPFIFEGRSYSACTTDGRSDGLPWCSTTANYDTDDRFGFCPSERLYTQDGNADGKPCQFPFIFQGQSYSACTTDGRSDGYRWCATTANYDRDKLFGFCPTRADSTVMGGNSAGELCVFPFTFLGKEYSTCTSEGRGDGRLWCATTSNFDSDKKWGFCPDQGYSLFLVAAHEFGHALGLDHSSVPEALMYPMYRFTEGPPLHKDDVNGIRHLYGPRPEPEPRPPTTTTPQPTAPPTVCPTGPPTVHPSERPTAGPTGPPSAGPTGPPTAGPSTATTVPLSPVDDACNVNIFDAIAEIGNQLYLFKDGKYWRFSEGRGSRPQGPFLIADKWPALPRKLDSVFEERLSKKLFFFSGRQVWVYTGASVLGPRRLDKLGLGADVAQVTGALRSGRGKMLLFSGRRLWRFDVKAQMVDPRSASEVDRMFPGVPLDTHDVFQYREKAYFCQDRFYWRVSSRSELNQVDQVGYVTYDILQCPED

## CC1CNc2c(cccc2S(=O)(=O)N[C@@H](CCCNC(=N)N)C(=O)N2CC[C@@H](C)C[C@@H]2C(=O)O)C1 (some centres unmarked) [Argatroban]
[1]
  effect of thrombin inhibitor on CaCl2-induced fluorescence increase of PEG-T1Q: eliminated the fluorescence increase

## CNC(=O)[C@@H](NC(=O)[C@H](CC(C)C)[C@H](O)C(=O)NO)C(C)(C)C [Marimastat]
[2]
  effect of MMP inhibitor on MMP9 proteolysis of PEG-M1Q: abrogated
